# Activity calls are given as the source filed them. The calls are words filed in the database; no cut-off is given here.
# Tests used:
# Focal adhesion kinase 1 = Focal adhesion kinase 1 (Homo sapiens, UniProt Q05397); experiment: Inhibition of FAK (unknown origin) using ULight-poly GT as substrate after 1.6 hrs by TR-FRET assay
# [1] = Antiproliferative activity against human U87MG cells after 48 hrs by WST-1 assay; format: functional, cell-based, U-87MG ATCC; conditions: U-87 MG
# Outline: (§1)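 Exponentially growing cells in DMEM/10% FBS seeded at 5 × 10^3 per well, left overnight, then exposed 48 h to compounds diluted from DMSO; WST-1 added for 2 h, absorbance at 450 nm (reference 620 nm); viability as ratio to DMSO controls; three independent experiments, triplicate points; IC50 by nonlinear regression (log inhibitor vs normalized response, variable slope).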
# [2] = Antiproliferative activity against human HCT116 cells after 48 hrs by WST-1 assay; format: functional, cell-based; conditions: HCT-116, 48 h; outline: as §1
# MDA-MB-231 [3] = experiment: Antiproliferative activity against human MDA-MB-231 cells after 48 hrs by WST-1 assay; format: functional, cell-based; conditions: MDA-MB-231, 48 h; outline: as §1
# [4] = Antiproliferative activity against human PC3 cells after 48 hrs by WST-1 assay; format: functional, cell-based; conditions: PC-3, 48 h; outline: as §1
# [5] = (§2) Inhibition of colony formation in human U87MG cells after 2 weeks by crystal violet staining-based assay; format: functional, cell-based, U-87MG ATCC; conditions: U-87 MG, 336 h
# Outline: (§3)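 Seeding: 250 cells per well for HCT-116, 300 for U87MG, MDA-MB-231 and PC-3; incubated overnight, then exposed to a range of concentrations for 2 weeks. Fixed in 4% paraformaldehyde 30 min at room temperature, stained with 0.1% crystal violet. Colonies over 50 cells counted; colony formation rate calculated; IC50 by nonlinear regression.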
# [6] = (§4) Inhibition of colony formation in human HCT116 cells after 2 weeks by crystal violet staining-based assay; format: functional, cell-based; conditions: HCT-116, 336 h; outline: as §3
# MDA-MB-231 [7] = experiment: Inhibition of colony formation in human MDA-MB-231 cells after 2 weeks by crystal violet staining-based assay; format: functional, cell-based; conditions: for IC50: MDA-MB-231, 336 h; outline: as §3
# [8] = (§5) Inhibition of colony formation in human PC3 cells after 2 weeks by crystal violet staining-based assay; format: functional, cell-based; conditions: PC-3, 336 h; outline: as §3
# U-87 MG [9] = experiment: Reduction of cell adherence in human U87MG cells after 30 mins by toluidine blue staining-based […]; format: functional; conditions: U-87MG ATCC
# Outline: (§6)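 U87-MG cells grown in 10% serum, trypsinised, diluted to 100 000 cells/mL in 10% serum medium, then treated 30 min with compound or DMSO. 20 000 cells per well allowed to attach 1 h. Fixed in 4% paraformaldehyde 30 min, stained with 0.1% toluidine blue in 4% PFA 30 min, washed, OD read at 620 nm for attached cells.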
# U-87MG ATCC [10] = experiment: Antimigratory activity in human U87MG cells at 4 uM […] by transwell membrane assay; format: functional, cell-based
# U-87MG ATCC [11] = experiment: Antimigratory activity in human U87MG cells after 30 mins by boyden chamber assay; format: functional, cell-based
# U-87MG ATCC [12] = experiment: as §2; format: functional, cell-based; outline: as §3
# HCT-116 [13] = experiment: as §4; format: functional, cell-based; outline: as §3
# PC-3 = experiment: as §5; format: functional, cell-based; outline: as §3
# U-87 MG [14] = experiment: Induction of apoptosis in human U87MG cells assessed as early apoptotic cells at 0.3 uM after 24 hrs by Annexin V-PE/7-AAD staining-based FACS analysis (reference value: 0.691%); format: functional, U-87MG ATCC
# U-87 MG [15] = experiment: Induction of apoptosis in human U87MG cells assessed as late apoptotic cells at 0.3 uM after 24 hrs by Annexin V-PE/7-AAD staining-based FACS analysis (reference value: 1.59%); format: functional, U-87MG ATCC
# U-87 MG [16] = experiment: Induction of apoptosis in human U87MG cells assessed as necrotic cells at 0.3 uM after 24 hrs by Annexin V-PE/7-AAD staining-based FACS analysis (reference value: 1.06%); format: functional, U-87MG ATCC
# U-87 MG [17] = experiment: Induction of apoptosis in human U87MG cells assessed as viable cells at 0.3 uM after 24 hrs by Annexin V-PE/7-AAD staining-based FACS analysis (reference value: 96.7%); format: functional, U-87MG ATCC; conditions: read-out: Activity
# HCT-116 [18] = experiment: Induction of apoptosis in human HCT116 cells assessed as early apoptotic cells at 0.4 uM after 24 hrs by Annexin V-PE/7-AAD staining-based FACS analysis (reference value: 4.68%); format: functional
# HCT-116 [19] = experiment: Induction of apoptosis in human HCT116 cells assessed as late apoptotic cells at 0.4 uM after 24 hrs by Annexin V-PE/7-AAD staining-based FACS analysis (reference value: 1.22%); format: functional
# HCT-116 [20] = experiment: Induction of apoptosis in human HCT116 cells assessed as necrotic cells at 0.4 uM after 24 hrs by Annexin V-PE/7-AAD staining-based FACS analysis (reference value: 0.885%); format: functional
# HCT-116 [21] = experiment: Induction of apoptosis in human HCT116 cells assessed as viable cells at 0.4 uM after 24 hrs by Annexin V-PE/7-AAD staining-based FACS analysis (reference value: 93.2%); format: functional; conditions: HCT-116, 24 h, read-out: Activity
# HCT-116 [22] = experiment: Induction of apoptosis in human HCT116 cells at < 0.4 uM after 24 hrs by Annexin V-PE/7-AAD staining-based FACS analysis; format: functional, cell-based
# [23] = Cell cycle arrest in human HCT116 cells assessed as accumulation at G0/G1 phase at 0.4 uM after 24 hrs by propidium iodide staining-based flow cytometry (reference value: 63.8%); format: functional; conditions: HCT-116
# Outline: (§7)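 Cells plated at 10^5 per well, left overnight, then exposed 24 h to compound or vehicle; stained 15 min at 37 °C with propidium iodide/Triton buffer; DNA content by flow cytometry, phase distribution fitted by Dean–Jett–Fox; HCT-116 at 0.3–0.5 μM, U87-MG at 0.3–3 μM; significance by unpaired Student's t test; one representative experiment.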
# [24] = Cell cycle arrest in human HCT116 cells assessed as accumulation at S phase at 0.4 uM after 24 hrs by propidium iodide staining-based flow cytometry (reference value: 17.7%); format: functional; conditions: HCT-116; outline: as §7
# [25] = Cell cycle arrest in human HCT116 cells assessed as accumulation at G2/M phase at 0.4 uM after 24 hrs by propidium iodide staining-based flow cytometry (reference value: 14.6%); format: functional; conditions: HCT-116; outline: as §7
# [26] = Cell cycle arrest in human U87MG cells at < 0.3 uM after 24 hrs by propidium iodide staining-based flow cytometry; format: functional; conditions: U-87MG ATCC; outline: as §7
# [27] = Cell cycle arrest in human HCT116 cells at < 0.4 uM after 24 hrs by propidium iodide staining-based flow cytometry; format: functional; conditions: HCT-116; outline: as §7
# U-87 MG [28] = experiment: Reduction of cell adherence in human U87MG cells at 0.5 uM after 30 mins by toluidine blue staining-based […]; format: functional, U-87MG ATCC; set-up: scale not given: the % may be the effect or the level left; outline: as §6
# [29] = Antimigratory activity in human U87MG cells at 0.4 uM […] by transwell membrane assay; format: functional, U-87MG ATCC
# [30] = Antiinvasive activity in human U87MG cells after 24 hrs by matrigel assay; format: functional, U-87MG ATCC
# Outline: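 U-87MG pre-exposed 24 h to compound or DMSO in 3% FBS, then 4 × 10^4 cells seeded in upper chamber of impedance-based CIM-16 plate (8 μm pore membrane) coated with Matrigel/collagen; lower chamber 10% FBS; cell index monitored at 37 °C, 5% CO2 for 12 h; slope (1/h) over set interval, DMSO slope set to 100; duplicate wells, repeated twice.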
# U-87MG ATCC [31] = experiment: Antiinvasive activity in human U87MG cells after 30 mins by boyden chamber assay; format: functional, cell-based
# U-87MG ATCC [32] = experiment: Antimigratory activity in human U87MG cells at 2 uM […] by transwell membrane assay; format: functional, cell-based
# Chain of Focal adhesion kinase 1 (Q05397 whole entry): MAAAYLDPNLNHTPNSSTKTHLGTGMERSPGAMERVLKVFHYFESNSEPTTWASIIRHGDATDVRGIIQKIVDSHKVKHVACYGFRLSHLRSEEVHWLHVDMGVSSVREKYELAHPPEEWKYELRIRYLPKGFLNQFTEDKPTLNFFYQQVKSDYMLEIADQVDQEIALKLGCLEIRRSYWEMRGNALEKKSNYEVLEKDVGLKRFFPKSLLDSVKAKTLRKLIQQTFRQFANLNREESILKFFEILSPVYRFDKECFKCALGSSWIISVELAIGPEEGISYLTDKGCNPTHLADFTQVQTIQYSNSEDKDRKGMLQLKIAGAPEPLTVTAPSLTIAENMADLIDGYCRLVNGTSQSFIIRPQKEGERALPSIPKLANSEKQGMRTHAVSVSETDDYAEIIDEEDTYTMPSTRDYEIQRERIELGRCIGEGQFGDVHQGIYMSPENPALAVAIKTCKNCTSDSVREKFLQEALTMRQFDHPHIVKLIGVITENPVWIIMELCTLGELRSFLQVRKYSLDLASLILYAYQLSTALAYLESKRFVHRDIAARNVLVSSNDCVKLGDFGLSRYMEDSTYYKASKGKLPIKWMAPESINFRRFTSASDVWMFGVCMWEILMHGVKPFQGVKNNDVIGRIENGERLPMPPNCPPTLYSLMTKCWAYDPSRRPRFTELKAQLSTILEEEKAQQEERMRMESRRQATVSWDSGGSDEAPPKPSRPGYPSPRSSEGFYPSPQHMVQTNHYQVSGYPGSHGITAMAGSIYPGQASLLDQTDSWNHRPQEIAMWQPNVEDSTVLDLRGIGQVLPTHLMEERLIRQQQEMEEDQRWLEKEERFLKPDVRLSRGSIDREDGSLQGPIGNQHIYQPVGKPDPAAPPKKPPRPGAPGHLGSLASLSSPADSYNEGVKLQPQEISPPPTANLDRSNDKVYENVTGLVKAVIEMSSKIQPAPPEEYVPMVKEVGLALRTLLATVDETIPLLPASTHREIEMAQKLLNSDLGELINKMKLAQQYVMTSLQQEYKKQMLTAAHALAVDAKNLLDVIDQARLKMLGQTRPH
smiles,measurement,setting,value
CNC(=O)c1ccccc1Nc1nc(Nc2cc(OC)c(OC)c(OC)c2)n2ccnc2n1,IC50,Focal adhesion kinase 1,310 nM
CS(=O)(=O)Nc1ccccc1Nc1nc(Nc2ccc(C#N)cc2)nc2nccn12,IC50,Focal adhesion kinase 1,920 nM
CNC(=O)c1ccccc1Cc1nc(Nc2cc(OC)c(OC)c(OC)c2)nc2nccn12,IC50,Focal adhesion kinase 1,180 nM
COC(=O)c1ccccc1Nc1nc(Nc2ccc(N3CCOCC3)cc2OC)nc2nccn12,IC50,Focal adhesion kinase 1,370 nM
CNC(=O)c1ccccc1Nc1nc(Nc2ccc(C#N)cc2)n2ccnc2n1,IC50,Focal adhesion kinase 1,1120 nM
C=COC(=O)NCc1ccc(Nc2nc(Nc3ccccc3C(=O)OC)nc3nccn23)cc1,IC50,Focal adhesion kinase 1,1050 nM
COC(=O)c1ccccc1Nc1nc(Nc2ccc(N3CCOCC3)cc2OC)n2ccnc2n1,IC50,Focal adhesion kinase 1,570 nM
COC(=O)c1cccc(Nc2nc(Nc3cc(OC)c(OC)c(OC)c3)nc3nccn23)c1,IC50,Focal adhesion kinase 1,870 nM
COC(=O)c1ccccc1Nc1nc(Nc2cc(OC)c(OC)c(OC)c2)n2ccnc2n1,IC50,Focal adhesion kinase 1,570 nM
COC(=O)c1cccc(Nc2nc(Nc3cc(OC)c(OC)c(OC)c3)n3ccnc3n2)c1,IC50,Focal adhesion kinase 1,1200 nM
CNC(=O)c1ccccc1Nc1nc(Nc2ccc(C#N)cc2)nc2nccn12,IC50,Focal adhesion kinase 1,710 nM
COC(=O)c1ccccc1Cc1nc(Nc2cc(OC)c(OC)c(OC)c2)nc2nccn12,IC50,Focal adhesion kinase 1,370 nM
CNC(=O)c1ccccc1Nc1nc(Nc2ccc(CN)cc2)n2ccnc2n1,IC50,Focal adhesion kinase 1,220 nM
CNC(=O)c1ccccc1Nc1nc(Nc2cc(OC)c(OC)c(OC)c2)nc2nccn12,IC50,[1],4200 nM
same,IC50,[2],950 nM
same,IC50,MDA-MB-231 [3],> 10000 nM
same,IC50,[4],350 nM
same,IC50,[5],220 nM
same,IC50,[6],760 nM
same,IC50,MDA-MB-231 [7],3900 nM
same,IC50,[8],990 nM
same,IC50,Focal adhesion kinase 1,230 nM
same,Activity,U-87 MG [9],Dose-dependent effect
same,Activity,U-87MG ATCC [10],Active
same,Activity,U-87MG ATCC [11],Dose-dependent effect
CNC(=O)c1ccccc1Nc1nc(Nc2ccc(CN)cc2)nc2nccn12,IC50,[1],370 nM
same,IC50,[2],310 nM
same,IC50,MDA-MB-231 [3],1080 nM
same,IC50,[4],1270 nM
same,IC50,[5],220 nM
same,inhibition,U-87MG ATCC [12],Dose-dependent effect
same,IC50,[6],120 nM
same,inhibition,HCT-116 [13],Dose-dependent effect
same,inhibition,MDA-MB-231 [7],Dose-dependent effect
same,IC50,MDA-MB-231 [7],520 nM
same,IC50,[8],1400 nM
same,inhibition,PC-3,Dose-dependent effect
same,Activity,U-87 MG [14],1.37%
same,Activity,U-87 MG [15],0.755%
same,Activity,U-87 MG [16],1.26%
same,viability at 0.3 µM,U-87 MG [17],96.6%
same,Activity,HCT-116 [18],4.24%
same,Activity,HCT-116 [19],4.06%
same,Activity,HCT-116 [20],3.03%
same,viability at 0.4 µM,HCT-116 [21],88.7%
same,IC50,Focal adhesion kinase 1,120 nM
same,Activity,HCT-116 [22],inactive
same,Activity,[23],24.4%
same,Activity,[24],12.8%
same,Activity,[25],61%
same,Activity,[26],Active
same,Activity,[27],Active
same,Activity,U-87 MG [9],Dose-dependent effect
same,Activity,U-87 MG [28],50%
same,Activity,[29],66.4%
same,Activity,U-87MG ATCC [11],Dose-dependent effect
same,Activity,[30],50%
same,Activity,U-87MG ATCC [31],Dose-dependent effect
CS(=O)(=O)Nc1ccccc1Nc1nc(Nc2ccc(C#N)cc2)n2ccnc2n1,IC50,Focal adhesion kinase 1,1730 nM
COC(=O)c1ccccc1Nc1nc(Nc2cc(OC)c(OC)c(OC)c2)nc2nccn12,IC50,Focal adhesion kinase 1,280 nM
COc1cc(NC2=Nc3nccn3C(Cc3ccccc3NC(C)=O)N2)cc(OC)c1OC (stereo not drawn),IC50,Focal adhesion kinase 1,8910 nM
CNC(=O)c1ccccc1Nc1nc(Nc2ccc(N3CCOCC3)cc2OC)nc2nccn12,IC50,[1],2310 nM
same,IC50,[2],340 nM
same,IC50,MDA-MB-231 [3],> 10000 nM
same,IC50,[4],270 nM
same,IC50,[5],1400 nM
same,inhibition,U-87MG ATCC [12],Dose-dependent effect
same,IC50,[6],20 nM
same,inhibition,HCT-116 [13],Dose-dependent effect
same,inhibition,MDA-MB-231 [7],Dose-dependent effect
same,IC50,MDA-MB-231 [7],> 10000 nM
same,IC50,[8],630 nM
same,inhibition,PC-3,Dose-dependent effect
same,IC50,Focal adhesion kinase 1,330 nM
same,Activity,U-87 MG [9],Dose-dependent effect
same,Activity,U-87MG ATCC [32],Active
same,Activity,U-87MG ATCC [11],Dose-dependent effect
CNC(=O)c1ccccc1Nc1nc(Nc2ccc(N3CCOCC3)cc2OC)n2ccnc2n1,IC50,Focal adhesion kinase 1,510 nM
COc1cc(Nc2nc(Cc3ccccc3NS(C)(=O)=O)nc3nccn23)cc(OC)c1OC,IC50,Focal adhesion kinase 1,840 nM
C=COC(=O)NCc1ccc(Nc2nc(Nc3ccccc3C(=O)NC)nc3nccn23)cc1,IC50,Focal adhesion kinase 1,880 nM
COC(=O)c1ccccc1Nc1nc(Nc2ccc(CN)cc2)nc2nccn12,IC50,Focal adhesion kinase 1,240 nM
C=COC(=O)NCc1ccc(Nc2nc(Nc3ccccc3C(=O)OC)n3ccnc3n2)cc1,IC50,Focal adhesion kinase 1,500 nM
COC(=O)c1ccccc1Nc1nc(Nc2ccc(CN)cc2)n2ccnc2n1,IC50,Focal adhesion kinase 1,280 nM

# — ChEMBL document CHEMBL3392964, “Design, synthesis, and evaluation of novel imidazo[1,2-a][1,3,5]triazines and their derivatives as focal adhesion kinase inhibitors with antitumor activity” (J Med Chem, 2015)
